Laboratory results reported in ChEMBL document CHEMBL3870305, “Synthesis, biological evaluation and molecular modeling studies of imidazo[1,2-a]pyridines derivatives as protein kinase inhibitors” (Eur J Med Chem, 2016).
Active and inactive are the calls of the source. No cut-off for these calls is given here.

How the values were obtained:
[1] = molecular target: CDK9/cyclin T1 (Homo sapiens) (UniProt O60563+P50750); experiment: Inhibition of full length recombinant human CDK9/CyclinT expressed in baculovirus infected Sf9 insect cells at 10 uM using YSPTSPSYSPTSPSYSPTSPSKKKK as substrate in presence of gamma[33P]ATP
[2] = molecular target: Cyclin-dependent kinase 5/CDK5 activator 1 (Homo sapiens) (UniProt Q00535+Q15078); experiment: Inhibition of full length recombinant human CDK5/p25 expressed in bacteria at 10 uM using histone H1 as substrate in presence of gamma[33P]ATP
Summary of the method: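 Buffer B (25 mM MOPS pH 7, β-glycerophosphate, p-nitrophenyl-phosphate, EGTA, 15 mM MgCl2, DTT, orthovanadate) with 0.8 µg/µl histone H1 and 15 µM [γ-33P]ATP. Compound tested at 10 µM; activity as % of the no-inhibitor control; n = 2, mean ± range.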

[3] = molecular target: Cyclin-dependent kinase 1/cyclin B1 (Homo sapiens) (UniProt P06493+P14635); experiment: Inhibition of full length recombinant human CDK1/CyclinB1 expressed in baculovirus infected Sf9 insect cells at 10 uM using histone H1 as substrate in presence of gamma[33P]ATP
Summary of the method: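 Buffer G (40 mM Tris pH 7.5, 20 mM MgCl2, 0.1 mg/ml BSA) with 0.8 µg/µl histone H1 and 15 µM [γ-33P]ATP. Compound tested at 10 µM; activity as % of the no-inhibitor control; n = 2, mean ± range.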

[4] = molecular target: CDK2/Cyclin A2 (Homo sapiens) (UniProt P24941+P20248); experiment: Inhibition of full length human CDK2/CyclinA at 10 uM using histone H1 as substrate in presence of gamma[33P]ATP; type: protein-complex assay
CLK1 (Mus musculus) [5] = experiment: Inhibition of CLK1 (unknown origin)
[6] = molecular target: Casein kinase I delta/epsilon (Sus scrofa); experiment: Inhibition of CK1 delta/epsilon (unknown origin)
[7] = molecular target: DYRK1A (Rattus norvegicus); experiment: Inhibition of DYRK1A (unknown origin)
[8] = molecular target: Glycogen synthase kinase-3 alpha/beta (Sus scrofa); experiment: Inhibition of GSK-3 alpha/beta (unknown origin)
[9] = system: DYRK1A (Rattus norvegicus); experiment: Inhibition of DYRK1A (unknown origin) at 10 uM in presence of gamma[33P]ATP relative to control
CLK1 (Mus musculus) [10] = experiment: Inhibition of CLK1 (unknown origin) at 10 uM in presence of gamma[33P]ATP relative to control
[11] = molecular target: Dual specificity protein kinase CLK1 (Mus musculus) (UniProt P22518); experiment: Competitive inhibition of full length recombinant mouse CLK1 expressed in bacteria using GRSRSRSRSRSR peptide as substrate in presence of varying levels of ATP by double-reciprocal method
Dual specificity protein kinase CLK1 (Mus musculus), sequence (P22518 whole entry, looked up): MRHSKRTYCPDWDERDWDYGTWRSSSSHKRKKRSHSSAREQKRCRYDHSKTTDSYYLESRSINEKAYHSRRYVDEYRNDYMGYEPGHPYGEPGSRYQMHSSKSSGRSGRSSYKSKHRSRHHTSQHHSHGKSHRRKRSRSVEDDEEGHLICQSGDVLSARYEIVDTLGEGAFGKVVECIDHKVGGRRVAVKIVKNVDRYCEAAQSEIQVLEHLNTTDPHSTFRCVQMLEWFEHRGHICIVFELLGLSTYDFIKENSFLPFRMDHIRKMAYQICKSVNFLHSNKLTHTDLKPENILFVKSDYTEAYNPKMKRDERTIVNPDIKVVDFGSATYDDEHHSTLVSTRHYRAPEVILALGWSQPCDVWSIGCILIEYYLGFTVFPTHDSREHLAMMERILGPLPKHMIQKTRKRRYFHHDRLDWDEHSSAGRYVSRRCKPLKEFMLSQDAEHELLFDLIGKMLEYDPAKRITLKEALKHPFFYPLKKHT

Cyclin-dependent kinase 1/cyclin B1 (Homo sapiens), sequence (P06493 whole entry, looked up): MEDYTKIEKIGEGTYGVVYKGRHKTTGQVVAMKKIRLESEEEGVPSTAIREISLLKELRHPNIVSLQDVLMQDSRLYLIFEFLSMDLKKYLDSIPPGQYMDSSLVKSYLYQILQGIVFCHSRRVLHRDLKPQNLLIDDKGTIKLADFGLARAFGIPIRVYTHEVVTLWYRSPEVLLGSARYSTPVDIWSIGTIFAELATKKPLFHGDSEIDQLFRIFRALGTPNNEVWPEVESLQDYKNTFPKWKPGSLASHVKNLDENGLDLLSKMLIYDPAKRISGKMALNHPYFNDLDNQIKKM
Cyclin-dependent kinase 1/cyclin B1 (Homo sapiens), sequence (P14635 whole entry, looked up): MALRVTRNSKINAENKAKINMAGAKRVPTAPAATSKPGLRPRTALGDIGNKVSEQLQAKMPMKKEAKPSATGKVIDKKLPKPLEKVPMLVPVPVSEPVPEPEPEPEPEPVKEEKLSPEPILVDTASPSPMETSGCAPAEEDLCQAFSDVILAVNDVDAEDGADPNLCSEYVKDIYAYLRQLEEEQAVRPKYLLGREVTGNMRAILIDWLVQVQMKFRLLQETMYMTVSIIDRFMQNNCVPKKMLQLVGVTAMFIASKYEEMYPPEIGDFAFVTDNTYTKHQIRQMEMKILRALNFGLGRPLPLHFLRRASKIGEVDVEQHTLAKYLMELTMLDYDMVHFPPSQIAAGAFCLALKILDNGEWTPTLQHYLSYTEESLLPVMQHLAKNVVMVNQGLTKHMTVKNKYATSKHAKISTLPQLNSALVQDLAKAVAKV
Cyclin-dependent kinase 5/CDK5 activator 1 (Homo sapiens), sequence (Q00535 whole entry): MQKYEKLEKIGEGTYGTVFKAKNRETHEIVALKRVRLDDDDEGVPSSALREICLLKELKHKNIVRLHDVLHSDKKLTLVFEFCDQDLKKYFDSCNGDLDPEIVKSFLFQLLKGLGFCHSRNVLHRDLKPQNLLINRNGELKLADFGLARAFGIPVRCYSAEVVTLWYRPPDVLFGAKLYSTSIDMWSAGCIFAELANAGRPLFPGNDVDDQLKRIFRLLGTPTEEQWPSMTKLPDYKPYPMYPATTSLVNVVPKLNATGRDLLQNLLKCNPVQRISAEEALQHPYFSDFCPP
Cyclin-dependent kinase 5/CDK5 activator 1 (Homo sapiens), sequence (Q15078 99-307 partner limits assumed): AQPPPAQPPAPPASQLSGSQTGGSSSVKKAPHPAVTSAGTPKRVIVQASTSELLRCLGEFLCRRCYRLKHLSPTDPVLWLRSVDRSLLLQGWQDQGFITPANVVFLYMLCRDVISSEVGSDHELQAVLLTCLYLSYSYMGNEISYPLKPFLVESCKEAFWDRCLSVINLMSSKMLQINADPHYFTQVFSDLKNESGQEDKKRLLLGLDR

Row | inhibition [1] | inhibition [2] | inhibition [3] | inhibition [4] | IC50 (CLK1 (Mus musculus) [5]) [µM] | IC50 [6] [µM] | IC50 [7] [µM] | IC50 [8] [µM] | inhibition [9] [%] | inhibition (CLK1 (Mus musculus) [10]) [%] | inhibition [11] | Structure (SMILES)
1 | Active | Active | Active | Active |  |  |  |  |  |  |  | NC(=O)c1cc(-c2cn3cc(Cl)ccc3n2)ccc1O
2 |  |  |  |  | > 10 | > 10 | > 10 | > 10 |  |  |  | COc1cccc(-c2cn3cc(Cl)ccc3n2)c1
3 |  |  |  |  | > 10 | > 10 | > 10 | > 10 |  |  |  | Oc1ccc(-c2cn3cc(Cl)ccc3n2)cc1
4 |  |  |  |  | > 10 | > 10 | > 10 | > 10 |  |  |  | COc1cc(OC)cc(-c2cn3cc(Cl)ccc3n2)c1
5 |  |  |  |  | > 10 | > 10 | > 10 | > 10 |  |  |  | COc1cc(-c2cn3cc(Cl)ccc3n2)cc(OC)c1OC
6 |  |  |  |  | > 10 | > 10 | > 10 | > 10 |  |  |  | NC(=O)c1cc(-c2cn3cc(N)ccc3n2)ccc1O

Second part, the compound before the results:

Row | Structure (SMILES) | inhibition [1] | inhibition [2] | inhibition [3] | inhibition [4] | IC50 (CLK1 (Mus musculus) [5]) [µM] | IC50 [6] [µM] | IC50 [7] [µM] | IC50 [8] [µM] | inhibition [9] [%] | inhibition (CLK1 (Mus musculus) [10]) [%] | inhibition [11]
7 | NC(=O)c1cc(-c2cn3cc(O)ccc3n2)ccc1O | Active | Active | Active | Active |  |  |  |  |  |  | 
8 | NC(=O)c1cc(-c2cn3cc(-c4ccc([N+](=O)[O-])cc4)ccc3n2)ccc1O |  |  |  |  | > 10 | > 10 | > 10 | > 10 |  |  | 
9 | NC(=O)c1cc(-c2cn3cc(F)ccc3n2)ccc1O |  |  |  |  | 1.4 | > 10 | 4.7 | > 10 | > 50 | > 50 | 
10 | NC(=O)c1cc(-c2cn3cc(Br)ccc3n2)ccc1O | Active | Active | Active | Active | 0.7 | > 10 | 2.6 | > 10 | > 50 | > 50 | Active
11 | NC(=O)c1cc(-c2cn3ccccc3n2)ccc1O |  |  |  |  | 1 | > 10 | 4 | > 10 | > 50 | > 50 | 
